Results from ChEMBL document CHEMBL4033712, “Synthesis and biological evaluation of new C-12(α/β)-(N-) sulfamoyl-phenylamino-14-deoxy-andrographolide derivatives as potent anti-cancer agents” (Bioorg Med Chem Lett, 2017).

Legend:
Format in all cases: functional
SK-OV-3 = test: Growth inhibition of human SKOV3 cells incubated for 48 hrs by sulforhodamine B assay; settings: SK-OV-3, 48 h
Procedure, shortened: (§1)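 NCI 60 human tumour cell line panel, five-dose study at 0.01, 0.1, 1, 10 and 100 µM, 48 h incubation. Sulforhodamine B protein-binding dye end point. GI50 (50% decrease in net cell growth), TGI (total growth inhibition) and LC50 (net 50% loss of initial cells) read from log concentration versus % growth inhibition curves.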

NCI-H522 = test: Growth inhibition of human NCI-H522 cells incubated for 48 hrs by sulforhodamine B assay; settings: NCI-H522, 48 h
Procedure, shortened: (§2)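 NCI-60 five-dose screen at 0.01, 0.1, 1, 10 and 100 µM, 48 h incubation, sulforhodamine B end point. GI50 (50% decrease in net growth), TGI (total growth inhibition) and LC50 (net 50% loss of initial cells) taken from log concentration versus % growth inhibition curves.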

OVCAR-8 = test: Growth inhibition of human OVCAR8 cells incubated for 48 hrs by sulforhodamine B assay; settings: OVCAR-8, 48 h; procedure, shortened: as §2
UACC-62 = test: Growth inhibition of human UACC62 cells incubated for 48 hrs by sulforhodamine B assay; settings: UACC-62, 48 h; procedure, shortened: as §1
HOP-92 = test: Anticancer activity against human HOP92 cells assessed as cell growth at 10 uM after 48 hrs by sulforhodamine B assay relative to control; settings: HOP-92, 48 h, read-out: Activity
Procedure, shortened: (§3)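 Single-dose NCI-60 panel screen: compound added at 10 µM and the culture incubated 48 h. The end point was read by protein staining with sulforhodamine B. The value is percent growth of treated cells relative to untreated control cells, reported as a mean graph across the panel.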

MOLT-4 = test: Growth inhibition of human MOLT4 cells incubated for 48 hrs by sulforhodamine B assay; settings: MOLT-4, 48 h; procedure, shortened: as §2
HOP-62 = test: Growth inhibition of human HOP62 cells incubated for 48 hrs by sulforhodamine B assay; settings: HOP-62, 48 h; procedure, shortened: as §2
SK-MEL-5 = test: Growth inhibition of human SK-MEL-5 cells incubated for 48 hrs by sulforhodamine B assay; settings: SK-MEL-5, 48 h; procedure, shortened: as §1
HCT-15 = test: Growth inhibition of human HCT15 cells incubated for 48 hrs by sulforhodamine B assay; settings: HCT-15, 48 h; procedure, shortened: as §2
U-251 = test: Growth inhibition of human U251 cells incubated for 48 hrs by sulforhodamine B assay; settings: U-251, 48 h; procedure, shortened: as §1
SF-295 = test: Growth inhibition of human SF295 cells incubated for 48 hrs by sulforhodamine B assay; settings: SF-295, 48 h; procedure, shortened: as §1
M14 = test: Growth inhibition of human M14 cells incubated for 48 hrs by sulforhodamine B assay; settings: M14, 48 h; procedure, shortened: as §2
RXF 393 = test: Growth inhibition of human RXF393 cells incubated for 48 hrs by sulforhodamine B assay; settings: RXF 393, 48 h; procedure, shortened: as §1
SF-539 = test: Anticancer activity against human SF539 cells assessed as cell growth at 10 uM after 48 hrs by sulforhodamine B assay relative to control; settings: SF-539, 48 h, read-out: Activity; procedure, shortened: as §3
MDA-MB-435 = test: Growth inhibition of human MDA-MB-435 cells incubated for 48 hrs by sulforhodamine B assay; settings: MDA-MB-435, 48 h; procedure, shortened: as §2
NCI-H226 = test: Growth inhibition of human NCI-H226 cells incubated for 48 hrs by sulforhodamine B assay; settings: NCI-H226, 48 h; procedure, shortened: as §2
NCI-H23 = test: Growth inhibition of human NCI-H23 cells incubated for 48 hrs by sulforhodamine B assay; settings: NCI-H23, 48 h; procedure, shortened: as §2
T47D = test: Growth inhibition of human T47D cells incubated for 48 hrs by sulforhodamine B assay; procedure, shortened: as §1
SR = test: Growth inhibition of human SR cells incubated for 48 hrs by sulforhodamine B assay; procedure, shortened: as §1
OVCAR-3 = test: Growth inhibition of human OVCAR3 cells incubated for 48 hrs by sulforhodamine B assay; settings: OVCAR-3, 48 h; procedure, shortened: as §2
UACC-257 = test: Growth inhibition of human UACC257 cells incubated for 48 hrs by sulforhodamine B assay; settings: UACC-257, 48 h; procedure, shortened: as §1
NCI-H460 = test: Growth inhibition of human NCI-H460 cells incubated for 48 hrs by sulforhodamine B assay; settings: NCI-H460, 48 h; procedure, shortened: as §2
CAKI-1 = test: Growth inhibition of human Caki1 cells incubated for 48 hrs by sulforhodamine B assay; settings: CAKI-1, 48 h; procedure, shortened: as §2
MCF7 = test: Growth inhibition of human MCF7 cells incubated for 48 hrs by sulforhodamine B assay; settings: MCF7, 48 h; procedure, shortened: as §2
RPMI-8226 = test: Growth inhibition of human RPMI8226 cells incubated for 48 hrs by sulforhodamine B assay; settings: RPMI-8226, 48 h; procedure, shortened: as §1
SNB-19 = test: Anticancer activity against human SNB19 cells assessed as cell growth at 10 uM after 48 hrs by sulforhodamine B assay relative to control; settings: SNB-19, 48 h, read-out: Activity; procedure, shortened: as §3
UO-31 = test: Growth inhibition of human UO31 cells incubated for 48 hrs by sulforhodamine B assay; settings: UO-31, 48 h; procedure, shortened: as §1
EKVX = test: Growth inhibition of human EKVX cells incubated for 48 hrs by sulforhodamine B assay; procedure, shortened: as §2
[1] = read-out: LC50 (the source's name)

In the case of `C=C1CC[C@@H]2[C@](C)(COC(C)=O)[C@H](OC(C)=O)CC[C@@]2(C)[C@H]1CC(Nc1ccc(S(=O)(=O)Nc2ncccn2)cc1)C1=CCOC1=O` (some centres not stated), the GI50 (SK-OV-3) is reported as 6.27 µM, the TGI (SK-OV-3) is reported as 18.3 µM and the CC50 (SK-OV-3; [1]) is reported as 42.8 µM. For the same compound, the GI50 (NCI-H522) was 0.49 µM, the TGI (NCI-H522) was 2.07 µM and the CC50 (NCI-H522; [1]) was 6.45 µM. The GI50 (OVCAR-8) was 1.48 µM, the TGI (OVCAR-8) was 3.55 µM and the CC50 (OVCAR-8; [1]) was 8.53 µM. It also gave a GI50 (UACC-62) of 1.11 µM, a TGI (UACC-62) of 2.56 µM and a CC50 (UACC-62; [1]) of 5.91 µM. For the same compound, the growth at 10 µM (HOP-92) was 56.3%, the GI50 (MOLT-4) was 2.27 µM and the TGI (MOLT-4) was 8.37 µM. It also gave a CC50 (MOLT-4; [1]) of over 100 µM, a GI50 (HOP-62) of 3.02 µM and a TGI (HOP-62) of 6.44 µM. For the same compound, the CC50 (HOP-62; [1]) was 21.5 µM, the GI50 (SK-MEL-5) was 1.9 µM and the TGI (SK-MEL-5) was 3.85 µM. It also gave a CC50 (SK-MEL-5; [1]) of 7.81 µM, a GI50 (HCT-15) of 1.21 µM and a TGI (HCT-15) of 3.32 µM. For the same compound, the CC50 (HCT-15; [1]) was 9.15 µM, the GI50 (U-251) was 1.74 µM and the TGI (U-251) was 3.28 µM. For the same compound, the CC50 (U-251; [1]) was 6.17 µM, the GI50 (SF-295) was 6.07 µM and the TGI (SF-295) was 18.7 µM. The CC50 (SF-295; [1]) was 44.6 µM, the GI50 (M14) was 1.44 µM and the TGI (M14) was 3.98 µM. It also gave a CC50 (M14; [1]) of 15.9 µM, a GI50 (RXF 393) of 1.95 µM and a TGI (RXF 393) of 3.58 µM. The CC50 (RXF 393; [1]) was 6.6 µM, the growth at 10 µM (SF-539) was -69% and the GI50 (MDA-MB-435) was 1.58 µM. It also gave a TGI (MDA-MB-435) of 3.77 µM, a CC50 (MDA-MB-435; [1]) of 9.04 µM and a GI50 (NCI-H226) of 1.63 µM. The TGI (NCI-H226) was 3.57 µM, the GI50 (NCI-H23) was 2.11 µM and the TGI (NCI-H23) was 5.38 µM. For the same compound, the CC50 (NCI-H23; [1]) was 26.7 µM, the GI50 (T47D) was 2 µM and the TGI (T47D) was 5.46 µM. It also gave a CC50 (T47D; [1]) of over 100 µM, a GI50 (SR) of 0.31 µM and a TGI (SR) of 17.2 µM. For the same compound, the CC50 (SR; [1]) was over 100 µM, the GI50 (OVCAR-3) was 1.21 µM and the TGI (OVCAR-3) was 2.54 µM. It also gave a CC50 (OVCAR-3; [1]) of 5.31 µM, a GI50 (UACC-257) of 2.34 µM and a TGI (UACC-257) of 6.07 µM. It also gave a CC50 (UACC-257; [1]) of 21.9 µM, a GI50 (NCI-H460) of 1.98 µM and a TGI (NCI-H460) of 4.06 µM. It also gave a CC50 (NCI-H460; [1]) of 8.32 µM, a GI50 (CAKI-1) of 1.74 µM and a TGI (CAKI-1) of 4.04 µM. The CC50 (CAKI-1; [1]) was 9.39 µM, the GI50 (MCF7) was 1.07 µM and the TGI (MCF7) was 4.54 µM. It also gave a CC50 (MCF7; [1]) of over 100 µM, a GI50 (RPMI-8226) of 0.54 µM and a TGI (RPMI-8226) of 3.12 µM. For the same compound, the CC50 (RPMI-8226; [1]) was over 100 µM, the growth at 10 µM (SNB-19) was 36.7% and the GI50 (UO-31) was 1.51 µM. It also gave an LC50 (concentration giving net 50% loss of initial cells) (UO-31) of 5.85 µM, a TGI (UO-31) of 2.97 µM and a GI50 (EKVX) of 8.18 µM. It also gave a TGI (EKVX) of 20.6 µM and a CC50 (EKVX; [1]) of 45.6 µM.
